Experiments:
Details in all cases: stereoisomer not certain
[1] = target: T1, OR10H4 (Homo sapiens) (UniProt Q8NGA5)
T1 sequence (whole entry): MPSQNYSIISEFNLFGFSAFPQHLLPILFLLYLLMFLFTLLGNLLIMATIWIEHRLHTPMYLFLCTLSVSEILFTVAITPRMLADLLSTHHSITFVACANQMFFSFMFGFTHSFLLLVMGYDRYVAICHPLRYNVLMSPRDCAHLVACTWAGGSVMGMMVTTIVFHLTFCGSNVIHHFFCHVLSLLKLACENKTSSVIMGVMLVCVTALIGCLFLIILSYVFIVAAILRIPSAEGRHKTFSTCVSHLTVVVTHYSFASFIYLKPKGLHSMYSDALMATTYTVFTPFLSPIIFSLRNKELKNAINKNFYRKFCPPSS
In short: (§1)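 Transient luciferase assays in mammalian cell lines were common, though methods varied by source. The values come from published papers and their supplementary material, with extra details from the original authors when needed. Responsive refers to a measured signal the original authors judged statistically different from baseline, and non-responsive (inactive) to the remainder.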

[2] = target: T2, OR10H5 (Homo sapiens) (UniProt Q8NGA6)
T2 sequence (whole entry): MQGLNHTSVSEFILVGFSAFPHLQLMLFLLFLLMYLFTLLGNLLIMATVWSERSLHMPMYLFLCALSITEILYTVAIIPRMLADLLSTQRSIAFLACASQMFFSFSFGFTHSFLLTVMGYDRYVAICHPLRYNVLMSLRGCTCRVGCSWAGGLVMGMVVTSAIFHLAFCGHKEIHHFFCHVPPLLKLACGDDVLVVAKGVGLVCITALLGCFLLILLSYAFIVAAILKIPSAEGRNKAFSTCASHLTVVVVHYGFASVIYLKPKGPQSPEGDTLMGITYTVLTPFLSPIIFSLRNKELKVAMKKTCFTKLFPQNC
In short: as §1

[3] = target: T3, OR10J3 (Homo sapiens) (UniProt Q5JRS4)
T3 sequence (whole entry): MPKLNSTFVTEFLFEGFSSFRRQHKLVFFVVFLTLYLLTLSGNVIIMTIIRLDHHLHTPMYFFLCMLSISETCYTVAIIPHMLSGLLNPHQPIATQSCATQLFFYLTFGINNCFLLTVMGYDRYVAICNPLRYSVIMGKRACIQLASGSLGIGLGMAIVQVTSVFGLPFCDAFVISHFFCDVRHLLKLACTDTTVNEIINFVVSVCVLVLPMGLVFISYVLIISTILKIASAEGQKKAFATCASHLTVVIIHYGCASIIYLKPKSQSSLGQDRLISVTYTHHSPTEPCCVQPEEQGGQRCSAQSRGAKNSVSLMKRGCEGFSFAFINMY
In short: as §1

[4] = target: OR10J4 (Homo sapiens) (UniProt P0C629)
OR10J4 (Homo sapiens), sequence (P0C629 whole entry F198I): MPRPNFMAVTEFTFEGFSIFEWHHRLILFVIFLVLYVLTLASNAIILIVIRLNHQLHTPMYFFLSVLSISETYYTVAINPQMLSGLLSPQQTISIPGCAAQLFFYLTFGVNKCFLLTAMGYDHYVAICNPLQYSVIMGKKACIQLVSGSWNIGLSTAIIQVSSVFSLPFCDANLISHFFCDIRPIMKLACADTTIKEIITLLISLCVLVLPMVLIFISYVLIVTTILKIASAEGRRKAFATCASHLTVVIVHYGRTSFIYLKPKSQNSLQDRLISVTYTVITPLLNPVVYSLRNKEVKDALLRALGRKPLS
In short: as §1

[5] = target: T4, OR10J5 (Homo sapiens) (UniProt Q8NHC4)
T4 sequence (whole entry): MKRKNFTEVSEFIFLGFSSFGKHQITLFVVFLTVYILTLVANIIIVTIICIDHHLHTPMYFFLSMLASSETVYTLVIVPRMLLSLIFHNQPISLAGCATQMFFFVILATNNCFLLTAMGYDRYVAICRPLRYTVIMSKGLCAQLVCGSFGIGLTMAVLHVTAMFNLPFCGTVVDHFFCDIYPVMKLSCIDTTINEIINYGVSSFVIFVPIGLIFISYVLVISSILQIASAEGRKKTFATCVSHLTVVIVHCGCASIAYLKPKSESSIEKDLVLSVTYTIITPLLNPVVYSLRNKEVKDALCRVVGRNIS
In short: as §1

[6] = target: T5, OR10K1 (Homo sapiens) (UniProt Q8NGX5)
T5 sequence (whole entry): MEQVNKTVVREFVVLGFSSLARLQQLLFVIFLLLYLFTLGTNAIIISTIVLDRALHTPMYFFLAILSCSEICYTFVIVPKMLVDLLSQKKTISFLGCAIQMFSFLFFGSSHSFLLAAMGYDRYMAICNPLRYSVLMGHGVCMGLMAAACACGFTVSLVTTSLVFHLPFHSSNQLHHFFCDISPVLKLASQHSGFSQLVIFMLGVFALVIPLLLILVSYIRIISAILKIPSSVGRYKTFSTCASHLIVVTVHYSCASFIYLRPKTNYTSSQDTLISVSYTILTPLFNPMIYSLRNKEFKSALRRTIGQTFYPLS
In short: as §1

[7] = target: T6, OR10K2 (Homo sapiens) (UniProt Q6IF99)
T6 sequence (whole entry): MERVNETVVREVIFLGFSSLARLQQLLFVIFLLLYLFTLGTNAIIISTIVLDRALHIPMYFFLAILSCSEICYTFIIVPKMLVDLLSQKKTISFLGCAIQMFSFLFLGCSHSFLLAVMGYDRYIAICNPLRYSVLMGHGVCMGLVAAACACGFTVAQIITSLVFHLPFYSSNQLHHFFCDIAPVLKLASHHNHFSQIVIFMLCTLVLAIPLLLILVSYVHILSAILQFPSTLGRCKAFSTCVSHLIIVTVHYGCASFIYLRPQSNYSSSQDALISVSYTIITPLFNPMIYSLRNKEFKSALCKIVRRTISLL
In short: as §1

[8] = target: T7, OR10P1 (Homo sapiens) (UniProt Q8NGE3)
T7 sequence (whole entry): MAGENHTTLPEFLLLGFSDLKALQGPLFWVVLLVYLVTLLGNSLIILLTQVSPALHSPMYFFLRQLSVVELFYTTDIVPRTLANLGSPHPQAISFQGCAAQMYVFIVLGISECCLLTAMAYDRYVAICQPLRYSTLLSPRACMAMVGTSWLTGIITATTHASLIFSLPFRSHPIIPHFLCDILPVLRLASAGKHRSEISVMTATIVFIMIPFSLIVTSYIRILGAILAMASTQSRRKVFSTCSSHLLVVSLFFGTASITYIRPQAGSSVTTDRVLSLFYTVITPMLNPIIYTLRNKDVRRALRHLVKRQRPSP
In short: as §1

[9] = target: T8, OR10Q1 (Homo sapiens) (UniProt Q8NGQ4)
T8 sequence (whole entry): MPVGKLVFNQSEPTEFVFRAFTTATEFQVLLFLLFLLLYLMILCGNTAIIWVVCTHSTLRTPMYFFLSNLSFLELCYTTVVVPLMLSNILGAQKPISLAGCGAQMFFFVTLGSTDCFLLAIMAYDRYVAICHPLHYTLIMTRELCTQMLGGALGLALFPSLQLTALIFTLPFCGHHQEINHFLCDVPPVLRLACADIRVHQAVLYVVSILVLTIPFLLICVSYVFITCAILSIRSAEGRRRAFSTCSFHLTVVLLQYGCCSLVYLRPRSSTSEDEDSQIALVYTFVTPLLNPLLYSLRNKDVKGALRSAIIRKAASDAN
In short: as §1

[10] = target: T9, OR10R2 (Homo sapiens) (UniProt Q8NGX6)
T9 sequence (whole entry): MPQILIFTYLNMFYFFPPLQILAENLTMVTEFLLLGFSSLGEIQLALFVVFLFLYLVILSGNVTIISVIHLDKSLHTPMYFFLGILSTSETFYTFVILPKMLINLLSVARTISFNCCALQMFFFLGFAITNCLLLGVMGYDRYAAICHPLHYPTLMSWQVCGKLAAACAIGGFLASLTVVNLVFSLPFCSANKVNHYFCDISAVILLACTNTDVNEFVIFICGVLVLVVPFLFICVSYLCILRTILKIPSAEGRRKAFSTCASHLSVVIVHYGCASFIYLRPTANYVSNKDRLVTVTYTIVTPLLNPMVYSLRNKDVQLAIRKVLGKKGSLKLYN
In short: as §1

[11] = target: T10, OR10S1 (Homo sapiens) (UniProt Q8NGN2)
T10 sequence (whole entry): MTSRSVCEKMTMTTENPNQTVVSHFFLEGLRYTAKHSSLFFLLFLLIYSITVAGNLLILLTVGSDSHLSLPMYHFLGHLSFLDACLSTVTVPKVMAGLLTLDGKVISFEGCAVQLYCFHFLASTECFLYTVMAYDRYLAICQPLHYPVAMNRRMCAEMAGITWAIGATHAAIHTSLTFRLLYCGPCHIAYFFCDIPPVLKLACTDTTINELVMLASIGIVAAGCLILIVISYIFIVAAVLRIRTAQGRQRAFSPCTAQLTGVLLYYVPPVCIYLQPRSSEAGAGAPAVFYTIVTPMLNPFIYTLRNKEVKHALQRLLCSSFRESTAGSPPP
In short: as §1

[12] = target: T11, OR10T2 (Homo sapiens) (UniProt Q8NGX3)
T11 sequence (whole entry): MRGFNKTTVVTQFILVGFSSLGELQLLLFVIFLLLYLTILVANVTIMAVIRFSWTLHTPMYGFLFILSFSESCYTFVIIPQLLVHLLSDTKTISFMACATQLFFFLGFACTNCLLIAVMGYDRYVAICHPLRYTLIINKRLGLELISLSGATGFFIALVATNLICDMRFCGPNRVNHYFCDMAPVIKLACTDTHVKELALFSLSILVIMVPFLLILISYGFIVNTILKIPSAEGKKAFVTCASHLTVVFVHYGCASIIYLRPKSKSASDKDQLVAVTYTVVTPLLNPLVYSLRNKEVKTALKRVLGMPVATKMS
In short: as §1

[13] = target: T12, OR10V1 (Homo sapiens) (UniProt Q8NGI7)
T12 sequence (whole entry): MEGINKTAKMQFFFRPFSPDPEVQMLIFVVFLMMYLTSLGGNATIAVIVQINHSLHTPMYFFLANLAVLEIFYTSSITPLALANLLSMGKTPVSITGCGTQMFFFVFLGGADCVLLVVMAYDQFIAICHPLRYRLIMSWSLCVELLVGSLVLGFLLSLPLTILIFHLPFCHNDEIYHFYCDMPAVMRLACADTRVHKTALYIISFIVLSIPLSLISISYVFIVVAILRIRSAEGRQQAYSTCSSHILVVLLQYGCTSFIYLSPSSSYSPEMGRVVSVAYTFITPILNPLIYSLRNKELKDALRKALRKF
In short: as §1

[14] = target: T13, OR10W1 (Homo sapiens) (UniProt Q8NGF6)
T13 sequence (whole entry): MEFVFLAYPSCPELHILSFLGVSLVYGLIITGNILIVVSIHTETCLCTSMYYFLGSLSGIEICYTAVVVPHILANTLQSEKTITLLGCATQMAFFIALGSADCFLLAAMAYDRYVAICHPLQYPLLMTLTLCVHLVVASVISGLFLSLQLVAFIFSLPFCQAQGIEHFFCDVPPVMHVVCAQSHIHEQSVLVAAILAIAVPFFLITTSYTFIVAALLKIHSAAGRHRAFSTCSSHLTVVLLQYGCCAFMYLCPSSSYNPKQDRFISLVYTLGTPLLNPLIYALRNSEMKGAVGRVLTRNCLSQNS
In short: as §1

[15] = target: T14, OR10X1 (Homo sapiens) (UniProt Q8NGY0)
T14 sequence (whole entry): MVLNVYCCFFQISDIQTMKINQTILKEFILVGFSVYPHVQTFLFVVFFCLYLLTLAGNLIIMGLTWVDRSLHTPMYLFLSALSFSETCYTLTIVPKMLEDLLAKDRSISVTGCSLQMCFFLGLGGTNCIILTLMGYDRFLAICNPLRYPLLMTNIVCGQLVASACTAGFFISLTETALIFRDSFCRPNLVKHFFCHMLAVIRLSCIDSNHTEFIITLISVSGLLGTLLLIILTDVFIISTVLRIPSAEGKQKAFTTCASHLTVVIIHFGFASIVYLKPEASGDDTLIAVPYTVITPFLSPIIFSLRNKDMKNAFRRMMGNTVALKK
In short: as §1

[16] = target: T15, OR10Z1 (Homo sapiens) (UniProt Q8NGY1)
T15 sequence (whole entry): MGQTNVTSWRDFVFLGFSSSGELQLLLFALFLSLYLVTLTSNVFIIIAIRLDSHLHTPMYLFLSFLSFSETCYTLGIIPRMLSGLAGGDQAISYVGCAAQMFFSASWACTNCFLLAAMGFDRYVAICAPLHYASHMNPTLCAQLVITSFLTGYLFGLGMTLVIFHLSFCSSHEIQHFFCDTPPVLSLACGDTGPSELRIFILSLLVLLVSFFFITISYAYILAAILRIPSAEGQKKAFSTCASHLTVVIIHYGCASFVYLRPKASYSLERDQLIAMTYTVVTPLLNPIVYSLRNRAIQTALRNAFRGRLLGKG
In short: as §1

[17] = target: T16, OR11A1 (Homo sapiens) (UniProt Q9GZK7)
T16 sequence (whole entry): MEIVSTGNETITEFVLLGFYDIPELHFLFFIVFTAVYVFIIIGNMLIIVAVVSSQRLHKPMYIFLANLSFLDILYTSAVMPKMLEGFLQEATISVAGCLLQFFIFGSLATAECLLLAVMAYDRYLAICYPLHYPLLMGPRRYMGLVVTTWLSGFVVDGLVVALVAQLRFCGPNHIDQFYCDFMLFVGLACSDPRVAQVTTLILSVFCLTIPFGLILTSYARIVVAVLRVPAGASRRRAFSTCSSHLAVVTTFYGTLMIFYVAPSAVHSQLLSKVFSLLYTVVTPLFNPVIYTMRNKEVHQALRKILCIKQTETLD
In short: as §1

[18] = target: T17, OR11G2 (Homo sapiens) (UniProt Q8NGC1)
T17 sequence (whole entry): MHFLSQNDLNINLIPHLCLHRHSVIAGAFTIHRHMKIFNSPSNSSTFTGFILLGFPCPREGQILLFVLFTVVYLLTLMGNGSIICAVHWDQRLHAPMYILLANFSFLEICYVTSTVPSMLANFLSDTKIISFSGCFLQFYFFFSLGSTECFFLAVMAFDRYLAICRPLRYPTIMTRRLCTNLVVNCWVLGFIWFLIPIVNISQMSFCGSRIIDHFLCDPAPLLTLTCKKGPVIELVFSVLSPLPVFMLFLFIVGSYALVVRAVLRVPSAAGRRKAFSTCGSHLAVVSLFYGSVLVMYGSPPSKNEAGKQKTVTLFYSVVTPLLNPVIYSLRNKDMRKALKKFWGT
In short: as §1

[19] = target: T18, OR11H1 (Homo sapiens) (UniProt Q8NG94)
T18 sequence (whole entry): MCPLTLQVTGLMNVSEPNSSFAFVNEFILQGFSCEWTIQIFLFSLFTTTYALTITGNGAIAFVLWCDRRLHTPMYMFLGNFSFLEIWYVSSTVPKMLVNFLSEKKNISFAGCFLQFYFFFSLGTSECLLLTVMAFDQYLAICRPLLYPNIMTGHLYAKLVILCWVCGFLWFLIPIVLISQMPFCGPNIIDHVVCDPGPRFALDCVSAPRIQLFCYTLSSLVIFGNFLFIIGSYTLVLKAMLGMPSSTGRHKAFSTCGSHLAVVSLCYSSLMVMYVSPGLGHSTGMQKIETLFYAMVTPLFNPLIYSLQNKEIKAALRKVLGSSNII
In short: as §1

Measured: odorant receptor agonist call

CC(=O)c1c(C)c([N+](=O)[O-])c(C(C)(C)C)c([N+](=O)[O-])c1C
inactive: all assays above

CC(C)=CCCC(C)CCO (stereo not given)
inactive: [5]

Reference: the M2OR odorant receptor database
